Laboratory results taken from ChEMBL document CHEMBL1157465, “Design, synthesis, and biological evaluation of novel 3-aryl-4-(1H-indole-3yl)-1,5-dihydro-2H-pyrrole-2-ones as vascular endothelial growth factor receptor (VEGF-R) inhibitors” (J Med Chem, 2008).

How the values were obtained:
[1] = target: T1, Receptor-type tyrosine-protein kinase FLT3 (Homo sapiens, UniProt P36888); test: Inhibition of human recombinant FLT3
T1 sequence (P36888 whole entry): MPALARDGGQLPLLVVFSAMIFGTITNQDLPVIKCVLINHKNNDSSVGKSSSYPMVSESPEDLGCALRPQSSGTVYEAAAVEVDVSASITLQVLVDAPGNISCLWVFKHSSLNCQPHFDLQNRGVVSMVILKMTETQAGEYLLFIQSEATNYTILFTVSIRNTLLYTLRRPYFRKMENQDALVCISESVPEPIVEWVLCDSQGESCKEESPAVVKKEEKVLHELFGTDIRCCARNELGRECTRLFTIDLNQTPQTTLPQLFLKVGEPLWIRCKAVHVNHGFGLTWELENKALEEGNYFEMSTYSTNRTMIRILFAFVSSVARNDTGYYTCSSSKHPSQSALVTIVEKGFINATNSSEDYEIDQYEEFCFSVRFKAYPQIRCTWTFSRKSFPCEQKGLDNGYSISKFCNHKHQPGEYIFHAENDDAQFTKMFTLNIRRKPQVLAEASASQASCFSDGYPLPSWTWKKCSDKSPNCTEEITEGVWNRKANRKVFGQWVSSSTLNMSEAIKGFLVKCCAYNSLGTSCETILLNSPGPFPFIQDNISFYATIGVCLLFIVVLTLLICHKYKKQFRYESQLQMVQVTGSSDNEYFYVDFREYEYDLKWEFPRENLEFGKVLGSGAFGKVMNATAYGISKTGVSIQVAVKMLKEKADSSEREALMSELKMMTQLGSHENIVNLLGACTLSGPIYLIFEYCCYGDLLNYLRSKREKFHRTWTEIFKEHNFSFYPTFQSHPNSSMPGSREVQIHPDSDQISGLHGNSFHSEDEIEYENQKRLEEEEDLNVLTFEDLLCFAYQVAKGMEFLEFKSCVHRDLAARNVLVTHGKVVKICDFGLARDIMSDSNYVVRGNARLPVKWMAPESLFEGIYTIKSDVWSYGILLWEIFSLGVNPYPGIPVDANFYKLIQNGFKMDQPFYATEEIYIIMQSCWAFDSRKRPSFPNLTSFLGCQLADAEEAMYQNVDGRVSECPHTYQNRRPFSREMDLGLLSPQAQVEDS
Procedure, shortened: (§1)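 Human kinases expressed in Sf9 cells via baculovirus as GST or His fusions and affinity purified. 33PanQinase assay in 60 mM HEPES-NaOH pH 7.5, 3 mM MgCl2, 3 mM MnCl2, 3 µM orthovanadate, 1.2 mM DTT, 1 µM [γ-33P]ATP, 1% DMSO; 30 °C, 80 min. Substrates: poly(Glu,Tyr) 4:1 for ERBB2, IGF1-R and SRC; poly(Ala,Glu,Lys,Tyr) 6:2:5:1 for FLT3. IC50 from 10 concentrations by scintillation counting.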

[2] = target: Cyclin-dependent kinase 2 (Homo sapiens, UniProt P24941); test: Inhibition of human recombinant CDK2/cyclin A
Procedure, shortened: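 Human kinases expressed in Sf9 cells by baculovirus as GST or His fusions and affinity purified. Radiometric 33PanQinase assay: 60 mM HEPES-NaOH pH 7.5, 3 mM MgCl2, 3 mM MnCl2, 3 µM orthovanadate, 1.2 mM DTT, 1 µM [γ-33P]ATP, 50-400 ng enzyme, 1% DMSO; 30 °C, 80 min. Substrates: B-Raf-VE, MEK1 KM; CDK2/CycA, histone H1; CK2-A1, casein; COT, autophosphorylation. IC50 from 10 concentrations; 33Pi incorporation by scintillation.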

[3] = target: Cyclin-dependent kinase 4/cyclin D1 (Homo sapiens, UniProt P11802); test: Inhibition of human recombinant CDK4/cyclin D1; type: protein-complex assay
Procedure, shortened: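 CDK4/CycD1 (human, baculovirus/Sf9, affinity-purified) with Rb-CTF as substrate. The radiometric FlashPlate assay held 1 µM [γ-33P]ATP in HEPES-NaOH pH 7.5 with 3 mM MgCl2 and 3 mM MnCl2.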

[4] = target: T2, NUAK family SNF1-like kinase 1 (Homo sapiens, UniProt O60285); test: Inhibition of human recombinant ARK5
T2 sequence (O60285 whole entry): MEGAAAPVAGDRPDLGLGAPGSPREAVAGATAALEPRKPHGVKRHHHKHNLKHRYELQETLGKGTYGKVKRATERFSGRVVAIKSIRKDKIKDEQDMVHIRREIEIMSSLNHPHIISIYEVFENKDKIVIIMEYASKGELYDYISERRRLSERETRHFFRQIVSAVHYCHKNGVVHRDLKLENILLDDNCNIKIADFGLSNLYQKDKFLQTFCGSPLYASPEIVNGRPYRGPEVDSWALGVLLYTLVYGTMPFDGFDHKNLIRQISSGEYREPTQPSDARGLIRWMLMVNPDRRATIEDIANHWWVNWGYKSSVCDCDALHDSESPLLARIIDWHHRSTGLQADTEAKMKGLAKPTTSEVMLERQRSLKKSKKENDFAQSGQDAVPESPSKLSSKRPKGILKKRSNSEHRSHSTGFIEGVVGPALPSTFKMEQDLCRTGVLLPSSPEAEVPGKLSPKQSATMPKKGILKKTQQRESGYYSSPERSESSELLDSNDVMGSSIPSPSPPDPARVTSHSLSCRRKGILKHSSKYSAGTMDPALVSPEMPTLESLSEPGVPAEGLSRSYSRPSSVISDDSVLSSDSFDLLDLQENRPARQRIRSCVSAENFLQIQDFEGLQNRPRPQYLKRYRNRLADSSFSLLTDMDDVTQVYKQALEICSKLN
Procedure, shortened: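 Human ARK5 made in Sf9 cells by baculovirus (GST- or His-tagged, affinity-purified) and read by autophosphorylation in a 33PanQinase radiometric assay. Buffer: 60 mM HEPES-NaOH pH 7.5, 3 mM MgCl2, 3 mM MnCl2, 3 µM orthovanadate, 1.2 mM DTT, PEG20000 and 1 µM [γ-33P]ATP.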

[5] = target: Focal adhesion kinase 1 (Homo sapiens, UniProt Q05397); test: Inhibition of human recombinant FAK
[6] = target: Aurora kinase B (Homo sapiens, UniProt Q96GD4); test: Inhibition of human recombinant Aurora B
Procedure, shortened: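 Aurora-A or Aurora-B, human cDNA expressed in Sf9 cells as tagged recombinant protein, phosphorylating Tetra(LRRWSLG). Reactions used 60 mM HEPES pH 7.5, Mg2+/Mn2+ (3 mM each), 1.2 mM DTT, vanadate and 1 µM [γ-33P]ATP, ran 80 min at 30 °C and were stopped with 2% H3PO4.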

[7] = target: Proto-oncogene tyrosine-protein kinase Src (Homo sapiens, UniProt P12931); test: Inhibition of human recombinant SRC; procedure, shortened: as §1
[8] = target: Angiopoietin-1 receptor (Homo sapiens, UniProt Q02763); test: Inhibition of human recombinant TIE2
Procedure, shortened: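 Recombinant human tyrosine kinases (EPHB4, TIE2, VEGF-R2, VEGF-R3), expressed in Sf9 insect cells as GST- or His-fusions, with poly(Glu,Tyr) 4:1 as substrate. Conditions: 1 µM [γ-33P]ATP, pH 7.5 HEPES buffer with Mg/Mn, DTT and vanadate, 30 °C for 80 min, 1% DMSO. Ten concentrations were tested and IC50 came from scintillation counting of incorporated 33P.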

Chain of Angiopoietin-1 receptor (Q02763 whole entry, the tested form may be a part): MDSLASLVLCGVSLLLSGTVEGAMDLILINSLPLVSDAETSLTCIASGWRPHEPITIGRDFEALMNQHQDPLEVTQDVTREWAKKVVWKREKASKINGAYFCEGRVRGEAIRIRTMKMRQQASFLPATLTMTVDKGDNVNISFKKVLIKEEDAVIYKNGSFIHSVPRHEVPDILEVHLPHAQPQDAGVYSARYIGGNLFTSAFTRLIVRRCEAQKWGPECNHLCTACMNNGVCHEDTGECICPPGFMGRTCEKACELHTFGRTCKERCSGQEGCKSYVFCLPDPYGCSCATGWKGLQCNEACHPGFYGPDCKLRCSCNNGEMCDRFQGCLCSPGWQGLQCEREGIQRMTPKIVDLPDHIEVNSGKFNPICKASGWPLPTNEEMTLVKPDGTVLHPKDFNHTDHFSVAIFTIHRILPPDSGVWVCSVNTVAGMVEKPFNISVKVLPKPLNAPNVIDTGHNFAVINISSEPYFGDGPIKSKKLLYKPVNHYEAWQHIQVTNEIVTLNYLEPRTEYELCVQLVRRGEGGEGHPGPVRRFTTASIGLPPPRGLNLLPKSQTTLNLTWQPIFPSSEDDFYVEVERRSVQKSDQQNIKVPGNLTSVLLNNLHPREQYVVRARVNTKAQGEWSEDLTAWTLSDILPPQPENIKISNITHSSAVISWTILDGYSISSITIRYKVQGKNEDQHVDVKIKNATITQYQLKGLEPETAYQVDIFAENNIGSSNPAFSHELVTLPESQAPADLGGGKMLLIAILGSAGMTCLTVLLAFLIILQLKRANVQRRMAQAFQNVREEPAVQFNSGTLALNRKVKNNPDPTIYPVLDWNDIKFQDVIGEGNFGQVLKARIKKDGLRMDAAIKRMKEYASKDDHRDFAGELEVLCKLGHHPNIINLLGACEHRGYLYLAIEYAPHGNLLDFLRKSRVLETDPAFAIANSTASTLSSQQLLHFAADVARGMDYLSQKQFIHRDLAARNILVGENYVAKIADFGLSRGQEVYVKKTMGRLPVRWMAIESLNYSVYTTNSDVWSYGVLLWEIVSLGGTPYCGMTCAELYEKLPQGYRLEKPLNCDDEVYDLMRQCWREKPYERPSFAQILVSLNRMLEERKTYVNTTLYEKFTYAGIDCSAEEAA
Chain of Focal adhesion kinase 1 (Q05397 whole entry): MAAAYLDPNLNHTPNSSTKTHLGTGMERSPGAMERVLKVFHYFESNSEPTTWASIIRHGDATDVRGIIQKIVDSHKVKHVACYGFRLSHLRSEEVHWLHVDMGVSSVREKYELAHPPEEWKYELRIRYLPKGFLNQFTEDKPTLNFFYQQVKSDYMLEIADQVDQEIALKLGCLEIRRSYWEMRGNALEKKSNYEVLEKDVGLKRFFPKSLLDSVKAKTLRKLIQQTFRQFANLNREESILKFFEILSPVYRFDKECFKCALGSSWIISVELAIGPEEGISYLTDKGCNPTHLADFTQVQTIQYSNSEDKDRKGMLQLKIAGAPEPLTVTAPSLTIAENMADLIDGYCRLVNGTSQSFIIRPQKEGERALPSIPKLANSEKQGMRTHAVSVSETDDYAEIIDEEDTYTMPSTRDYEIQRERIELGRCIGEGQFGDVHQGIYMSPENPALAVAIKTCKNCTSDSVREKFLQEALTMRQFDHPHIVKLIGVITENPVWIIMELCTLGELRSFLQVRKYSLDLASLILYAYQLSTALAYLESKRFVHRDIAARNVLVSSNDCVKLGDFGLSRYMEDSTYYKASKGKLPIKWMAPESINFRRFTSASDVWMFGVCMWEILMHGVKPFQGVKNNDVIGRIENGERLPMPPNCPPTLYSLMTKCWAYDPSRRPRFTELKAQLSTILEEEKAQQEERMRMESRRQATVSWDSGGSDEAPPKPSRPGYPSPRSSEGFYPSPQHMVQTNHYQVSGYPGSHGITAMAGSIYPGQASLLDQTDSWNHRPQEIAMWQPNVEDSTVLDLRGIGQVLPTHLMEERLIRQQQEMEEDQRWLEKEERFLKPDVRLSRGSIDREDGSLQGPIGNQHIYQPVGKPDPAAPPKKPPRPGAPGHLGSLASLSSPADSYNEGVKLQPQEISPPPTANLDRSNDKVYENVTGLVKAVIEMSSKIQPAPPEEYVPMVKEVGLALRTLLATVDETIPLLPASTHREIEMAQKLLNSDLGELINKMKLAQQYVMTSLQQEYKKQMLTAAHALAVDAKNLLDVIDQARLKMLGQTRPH
Chain of Cyclin-dependent kinase 4/cyclin D1 (P11802 whole entry): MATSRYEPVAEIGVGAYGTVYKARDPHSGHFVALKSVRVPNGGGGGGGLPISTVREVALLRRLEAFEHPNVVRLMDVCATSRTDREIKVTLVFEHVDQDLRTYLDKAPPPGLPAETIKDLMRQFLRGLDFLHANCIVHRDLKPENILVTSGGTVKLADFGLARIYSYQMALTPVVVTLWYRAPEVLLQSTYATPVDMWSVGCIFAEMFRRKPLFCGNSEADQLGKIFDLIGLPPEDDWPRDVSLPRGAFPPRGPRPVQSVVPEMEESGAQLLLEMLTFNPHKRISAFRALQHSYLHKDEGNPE
Chain of Cyclin-dependent kinase 4/cyclin D1 (P24385 whole entry, further chain): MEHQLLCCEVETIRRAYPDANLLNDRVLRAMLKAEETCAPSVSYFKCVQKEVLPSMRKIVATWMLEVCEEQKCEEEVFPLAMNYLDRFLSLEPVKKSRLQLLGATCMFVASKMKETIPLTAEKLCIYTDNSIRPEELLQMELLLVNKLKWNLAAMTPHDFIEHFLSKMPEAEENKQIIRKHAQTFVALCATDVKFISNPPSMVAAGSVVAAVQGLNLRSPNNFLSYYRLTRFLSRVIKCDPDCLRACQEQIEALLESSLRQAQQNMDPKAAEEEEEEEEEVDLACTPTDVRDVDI
Chain of Proto-oncogene tyrosine-protein kinase Src (P12931 2-536 limits assumed): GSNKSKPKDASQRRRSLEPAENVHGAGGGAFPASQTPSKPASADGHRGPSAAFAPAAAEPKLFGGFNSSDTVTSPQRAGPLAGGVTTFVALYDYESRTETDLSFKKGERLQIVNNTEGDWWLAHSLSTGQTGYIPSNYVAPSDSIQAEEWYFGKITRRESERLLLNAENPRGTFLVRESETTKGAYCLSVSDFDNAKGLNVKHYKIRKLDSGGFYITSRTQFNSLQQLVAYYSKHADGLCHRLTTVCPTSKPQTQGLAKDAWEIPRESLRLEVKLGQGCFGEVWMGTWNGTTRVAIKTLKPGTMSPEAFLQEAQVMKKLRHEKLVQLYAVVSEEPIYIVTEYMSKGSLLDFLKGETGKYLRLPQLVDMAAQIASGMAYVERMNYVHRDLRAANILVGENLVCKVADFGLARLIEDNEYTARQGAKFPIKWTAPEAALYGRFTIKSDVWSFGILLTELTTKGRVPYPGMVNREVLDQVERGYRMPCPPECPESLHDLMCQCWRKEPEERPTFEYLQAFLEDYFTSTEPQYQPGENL
Chain of Aurora kinase B (Q96GD4 whole entry): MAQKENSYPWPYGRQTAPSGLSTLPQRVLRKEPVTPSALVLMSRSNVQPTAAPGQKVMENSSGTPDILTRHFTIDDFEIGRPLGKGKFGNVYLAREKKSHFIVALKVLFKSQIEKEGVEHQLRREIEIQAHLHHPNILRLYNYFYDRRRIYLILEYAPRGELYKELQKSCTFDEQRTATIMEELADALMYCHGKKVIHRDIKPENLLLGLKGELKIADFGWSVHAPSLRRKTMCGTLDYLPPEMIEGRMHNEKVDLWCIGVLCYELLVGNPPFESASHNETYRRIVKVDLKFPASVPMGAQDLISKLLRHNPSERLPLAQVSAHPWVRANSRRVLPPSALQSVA

| Structure (SMILES) | IC50 [1] [µM] | IC50 [2] [µM] | IC50 [3] [µM] | IC50 [4] [µM] | IC50 [5] [µM] | IC50 [6] [µM] | IC50 [7] [µM] | IC50 [8] [µM] |
| --- | --- | --- | --- | --- | --- | --- | --- | --- |
| COc1cc(C2=C(c3cn(C)c4ccccc34)C(=O)NC2)cc(OC)c1OC | 5 | 42 | 40 | 4.9 | 50 | 9.8 |  |  |
| COc1cc(C2=C(c3c[nH]c4ccccc34)CNC2=O)cc(OC)c1OC | 6.1 |  |  |  | 9.5 | 46 | 14 | 5.2 |
| COc1ccc(C2=C(c3c[nH]c4ccccc34)C(=O)NC2)cc1 | 9.9 |  | 35 | 2 |  | 4.9 |  |  |
| COc1cc(C2=C(c3c[nH]c4ccccc34)C(=O)NC2)cc(OC)c1OC | 2.2 |  | 30 | 1.8 |  | 2.1 | 41 | 34 |
| COc1cc(C2=C(c3cn(COC(C)(C)C)c4ccccc34)CNC2=O)cc(OC)c1OC | 20 | 23 | 27 |  | 28 | 43 | 4.4 | 11 |
| COc1cc(C2=C(c3cn(CC(O)CO)c4ccccc34)CNC2=O)cc(OC)c1OC (stereo unspecified) | 3 |  |  | 34 |  |  |  | 25 |
